ChEMBL document CHEMBL3621189, “Identification of non-peptidic cysteine reactive fragments as inhibitors of cysteine protease rhodesain” (Bioorg Med Chem Lett, 2015)
pIC50: −log10 of the molar value. Calls of active or inactive are those of the source. No cut-off for these calls is given here.

Columns and labels:
[1] = system: Trypanosoma brucei brucei; experiment: Antitrypanosomal activity against Trypanosoma brucei brucei 427 assessed as growth inhibition after 24 hrs by Alamar Blue assay; format: functional, organism-based; conditions: Trypanosoma brucei, 427, 24 h
[2] = biological target: Rhodesain (Trypanosoma brucei rhodesiense) (UniProt Q95PM0); experiment: Inhibition of Trypanosoma brucei rhodesiense Rhodesain expressed in Pichia pastoris using Z-Phe-Arg-AMC as substrate at 10 uM preincubated for 30 mins followed by substrate addition by fluorescence assay relative to control
In short: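 Single-concentration enzymatic screen of a 200-member cysteine-reactive electrophilic fragment library at 10 μM against rhodesain, scored as percent inhibition. Actives were retested at 10 μM in a confirmatory enzymatic assay.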

[3] = system: HepG2; experiment: Cytotoxicity against human HepG2 cells after 72 hrs by MTT assay; format: cell-based; conditions: HepG2, 72 h
[4] = biological target: Rhodesain (Trypanosoma brucei rhodesiense) (UniProt Q95PM0); experiment: Time-dependent inhibition of Trypanosoma brucei rhodesiense Rhodesain expressed in Pichia pastoris using Z-Phe-Arg-AMC as substrate assessed as ratio of Kinact to Ki preincubated for 30 mins followed by substrate addition measured for 7 mins by fluorescence assay

Sequence of Rhodesain (Trypanosoma brucei rhodesiense) (Q95PM0 1-450): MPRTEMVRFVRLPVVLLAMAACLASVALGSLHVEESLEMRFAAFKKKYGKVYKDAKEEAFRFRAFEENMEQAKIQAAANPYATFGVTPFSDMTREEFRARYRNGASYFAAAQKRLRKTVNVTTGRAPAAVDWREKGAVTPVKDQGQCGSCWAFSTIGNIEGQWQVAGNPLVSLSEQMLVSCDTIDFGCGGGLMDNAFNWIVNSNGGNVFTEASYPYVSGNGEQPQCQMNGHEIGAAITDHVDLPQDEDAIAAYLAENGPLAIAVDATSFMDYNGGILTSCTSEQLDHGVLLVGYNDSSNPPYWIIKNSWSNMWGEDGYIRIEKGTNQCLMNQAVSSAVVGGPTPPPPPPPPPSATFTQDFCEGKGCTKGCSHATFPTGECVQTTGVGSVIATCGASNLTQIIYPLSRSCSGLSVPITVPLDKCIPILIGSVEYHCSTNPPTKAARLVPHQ

In the case of CC(C)CC(=O)N1CCC(C(=O)NC/C=C/S(C)(=O)=O)CC1, the pIC50 [1] was < 4.30, the inhibition [2] was < 40% and the pIC50 [3] was < 3.82. For the same compound, the inhibition [4] was “inactive”.

In the case of COC(=O)/C=C/CNC(=O)c1sc(-c2ccccc2F)nc1C, the pIC50 [1] was 4.52, the pIC50 [3] was < 3.82 and the Ratio [4] was 18.3 M⁻¹ s⁻¹.

COC(=O)/C=C/CNC(=O)C1CCN(C(=O)CC(C)C)CC1 was tested, and the pIC50 [1] was < 4.30, the inhibition [2] was < 40% and the pIC50 [3] was < 3.82. For the same compound, the inhibition [4] was “inactive”.

Cc1nc(-c2ccccc2F)sc1C(=O)NC/C=C/S(C)(=O)=O was tested, and the pIC50 [1] was 4.52, the inhibition [2] was < 40% and the pIC50 [3] was 4.16. It also gave a Ratio [4] of 3.47 M⁻¹ s⁻¹.

With Cc1ccc(-c2cc(C(=O)NC/C=C/S(C)(=O)=O)no2)cc1 the pIC50 [1] was 4.53, the inhibition [2] was < 40% and the pIC50 [3] was 4.12. The inhibition [4] was “inactive”.

For COC(=O)/C=C/CNC(=O)c1cc(-c2ccc(C)cc2)on1, the pIC50 [1] was 4.36, the pIC50 [3] was < 3.82 and the Ratio [4] was 13.2 M⁻¹ s⁻¹.
